# The source made the active and inactive calls. No cut-off for these calls is given here.
# Experiments:
# Assay type in all cases: functional
# Staphylococcus aureus [1] = assay: Downregulation of type VII secretion protein EsaB protein expression in Staphylococcus aureus measured after 2 hrs by LC-MS/MS analysis
# Summary of the method: (§1)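 S. aureus ATCC 25923 at OD600 0.6 exposed to compound or DMSO control for 2 h at 37°C, normalized to OD600 1.1 and PBS-washed. Cells were pressure-cycling lysed in 100 mM ammonium bicarbonate, and 50 μg protein was acetone-precipitated, reduced and alkylated, then Trypsin/Lys-C digested and C18-desalted. About 1 μg peptides went to LC-MS/MS. Label-free quantitation kept proteins present in all 3 samples, filtered at p <0.05.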
# Staphylococcus aureus [2] = assay: Antibacterial activity against methicillin-sensitive Staphylococcus aureus ATCC 6538 assessed as inhibition of bacterial growth incubated for 18 to 20 hrs by broth microdilution method; settings: time 18-20 hrs
# Summary of the method: (§2)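 Broth microdilution per CLSI. Inoculum was set to 0.5 McFarland and diluted in CAMHB to about 5×10^5 CFU/mL. Serial dilutions of agent were incubated aerobically at 37 °C for 18–20 h. MIC was read visually as the lowest concentration with complete growth inhibition.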
# Staphylococcus aureus [3] = assay: Downregulation of threonine synthase protein expression in Staphylococcus aureus measured after 2 hrs by LC-MS/MS analysis; summary of the method: as §1
# Staphylococcus aureus [4] = assay: Downregulation of nucleoside permease protein expression in Staphylococcus aureus measured after 2 hrs by LC-MS/MS analysis; summary of the method: as §1
# Staphylococcus aureus [5] = assay: Downregulation of peptide ABC transporter permease protein expression in Staphylococcus aureus measured after 2 hrs by LC-MS/MS analysis; summary of the method: as §1
# Staphylococcus aureus [6] = assay: Downregulation of GloB protein expression in Staphylococcus aureus assessed as log2 of fold change in protein level measured after 2 hrs by LC-MS/MS analysis relative to control
# Summary of the method: (§3)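 S. aureus ATCC 25923 at OD600 0.6 was treated with compound or DMSO for 2 h at 37 °C, normalised to OD600 1.1, and washed in PBS. Cells were pressure-lysed in 100 mM ammonium bicarbonate, then acetone-precipitated, reduced with DTT, alkylated with iodoacetamide, and digested with trypsin/Lys-C. Peptides were desalted and run on LC-MS/MS. Label-free quantitation used proteins present in all 3 samples, filtered at p<0.05 against DMSO.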
# [7] = tested on: Staphylococcus epidermidis; assay: Antibacterial activity against Staphylococcus epidermidis NRS 101 assessed as inhibition of bacterial growth incubated for 18 to 20 hrs by broth microdilution method; settings: time 18-20 hrs
# Summary of the method: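 Broth microdilution per CLSI. Inoculum at 0.5 McFarland, diluted in cation-adjusted Mueller Hinton broth to about 5 × 10^5 CFU/mL. Serial compound dilutions incubated aerobically at 37° C for 18–20 hours. MIC taken as the lowest concentration completely inhibiting visible growth.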
# Staphylococcus aureus [8] = assay: Downregulation of holo-ACP synthase protein expression in Staphylococcus aureus measured after 2 hrs by LC-MS/MS analysis; summary of the method: as §3
# Listeria monocytogenes = assay: Antibacterial activity against Listeria monocytogenes ATCC 19111 assessed as inhibition of bacterial growth incubated for 18 to 20 hrs by broth microdilution method; settings: time 18-20 hrs
# Summary of the method: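 Broth microdilution with a 0.5 McFarland inoculum diluted in tryptic soy broth to about 5 × 10^5 CFU/mL. Serial compound dilutions incubated aerobically at 37° C for 18–20 hours. MIC read visually as the lowest concentration with no growth.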
# Staphylococcus aureus [9] = assay: Antibacterial activity against methicillin-resistant Staphylococcus aureus NRS 385 assessed as inhibition of bacterial growth incubated for 18 to 20 hrs by broth microdilution method; settings: time 18-20 hrs; summary of the method: as §2
# Staphylococcus aureus [10] = assay: Downregulation of NarG protein expression in Staphylococcus aureus assessed as log2 of fold change in protein level measured after 2 hrs by LC-MS/MS analysis relative to control; summary of the method: as §3
# Staphylococcus aureus [11] = assay: Upregulation of DUF4930 domain-containing protein expression in Staphylococcus aureus measured after 2 hrs by LC-MS/MS analysis; summary of the method: as §1
# Staphylococcus aureus [12] = assay: Upregulation of acyl phosphatase expression in Staphylococcus aureus measured after 2 hrs by LC-MS/MS analysis; summary of the method: as §1
# Staphylococcus aureus [13] = assay: Downregulation of signal peptidase II protein expression in Staphylococcus aureus measured after 2 hrs by LC-MS/MS analysis; summary of the method: as §1
# Staphylococcus aureus [14] = assay: Upregulation of dihydroxyacetone kinase subunit L expression in Staphylococcus aureus measured after 2 hrs by LC-MS/MS analysis; summary of the method: as §1
# Staphylococcus aureus [15] = assay: Downregulation of Als protein expression in Staphylococcus aureus assessed as log2 of fold change in protein level measured after 2 hrs by LC-MS/MS analysis relative to control; summary of the method: as §3
# Staphylococcus aureus [16] = assay: Downregulation of DNA-binding response regulator protein expression in Staphylococcus aureus measured after 2 hrs by LC-MS/MS analysis; summary of the method: as §3
# Staphylococcus aureus [17] = assay: Upregulation of L-serine dehydratase, iron-sulfurdependent subunit alpha expression in Staphylococcus aureus measured after 2 hrs by LC-MS/MS analysis; summary of the method: as §1
# Staphylococcus aureus [18] = assay: Upregulation of thiol reductase thioredoxin expression in Staphylococcus aureus measured after 2 hrs by LC-MS/MS analysis; summary of the method: as §1
# Enterococcus faecalis = assay: Antibacterial activity against vancomycin-resistant Enterococcus faecalis ATCC 51299 assessed as inhibition of bacterial growth incubated for 18 to 20 hrs by broth microdilution method; settings: time 18-20 hrs
# Summary of the method: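 Broth microdilution per CLSI. Enterococci were diluted to about 5×10^5 CFU/mL in TSB and incubated aerobically with serial dilutions of agent at 37 °C for 18–20 h. MIC was read visually as the lowest concentration with no visible growth.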
# Staphylococcus aureus [19] = assay: Downregulation of AdhE protein expression in Staphylococcus aureus assessed as log2 of fold change in protein level measured after 2 hrs by LC-MS/MS analysis relative to control; summary of the method: as §3
# Staphylococcus aureus [20] = assay: Downregulation of nitrite reductase (NAD(P)H) small subunit protein expression in Staphylococcus aureus measured after 2 hrs by LC-MS/MS analysis; summary of the method: as §1
# Staphylococcus aureus [21] = assay: Upregulation of MecA protein expression in Staphylococcus aureus assessed as log2 of fold change in protein level measured after 2 hrs by LC-MS/MS analysis relative to control; summary of the method: as §1
# Staphylococcus aureus [22] = assay: Downregulation of glycero-phosphodiester phosphodiesterase protein expression in Staphylococcus aureus measured after 2 hrs by LC-MS/MS analysis; summary of the method: as §3
# Staphylococcus aureus [23] = assay: Downregulation of copper-translocating P-type ATPase protein expression in Staphylococcus aureus measured after 2 hrs by LC-MS/MS analysis; summary of the method: as §3
# Staphylococcus aureus [24] = assay: Downregulation of PyrF protein expression in Staphylococcus aureus assessed as log2 of fold change in protein level measured after 2 hrs by LC-MS/MS analysis relative to control; summary of the method: as §3
# Staphylococcus aureus [25] = assay: Downregulation of MtaB protein expression in Staphylococcus aureus assessed as log2 of fold change in protein level measured after 2 hrs by LC-MS/MS analysis relative to control; summary of the method: as §3
# Staphylococcus aureus [26] = assay: Antibacterial activity against methicillin-resistant Staphylococcus aureus NRS123 assessed as inhibition of bacterial growth incubated for 18 to 20 hrs by broth microdilution method; settings: time 18-20 hrs; summary of the method: as §2
# Staphylococcus aureus [27] = assay: Downregulation of EsxA protein expression in Staphylococcus aureus assessed as log2 of fold change in protein level measured after 2 hrs by LC-MS/MS analysis relative to control; summary of the method: as §3
compound,measurement,setting,value
CC1CC(C)CN(S(=O)(=O)c2ccc(C(=O)Nc3nnc(-c4ccc(C(F)(F)F)cc4)o3)cc2)C1 (centres undefined),Activity,Staphylococcus aureus [1],Active
same,MIC,Staphylococcus aureus [2],0.25 µg/mL
same,Activity,Staphylococcus aureus [3],Active
same,Activity,Staphylococcus aureus [4],Active
same,Activity,Staphylococcus aureus [5],Active
same,log2FC,Staphylococcus aureus [6],-2
same,MIC,[7],0.25 µg/mL
same,Activity,Staphylococcus aureus [8],Active
same,MIC,Listeria monocytogenes,0.06 µg/mL
same,MIC,Staphylococcus aureus [9],0.25 µg/mL
same,log2FC,Staphylococcus aureus [10],-2
same,Activity,Staphylococcus aureus [11],Active
same,Activity,Staphylococcus aureus [12],Active
same,Activity,Staphylococcus aureus [13],Active
same,Activity,Staphylococcus aureus [14],Active
same,log2FC,Staphylococcus aureus [15],-2.7
same,Activity,Staphylococcus aureus [16],Active
same,Activity,Staphylococcus aureus [17],Active
same,Activity,Staphylococcus aureus [18],Active
same,MIC,Enterococcus faecalis,0.25 µg/mL
same,log2FC,Staphylococcus aureus [19],-2.5
same,Activity,Staphylococcus aureus [20],Active
same,log2FC,Staphylococcus aureus [21],2
same,Activity,Staphylococcus aureus [22],Active
same,Activity,Staphylococcus aureus [23],Active
same,log2FC,Staphylococcus aureus [24],-2.2
same,log2FC,Staphylococcus aureus [25],-2
same,MIC,Staphylococcus aureus [26],0.25 µg/mL
same,log2FC,Staphylococcus aureus [27],-2

# From ChEMBL document CHEMBL5154895, “Mechanistic Studies and In Vivo Efficacy of an Oxadiazole-Containing Antibiotic” (J Med Chem, 2022)
